Experiment [1] deals with Staphylococcus aureus. Description: Antibacterial activity against Staphylococcus aureus ATCC 6538p assessed as growth inhibition after 24 hrs by micro dilution method. Type of experiment: functional. A digest of the protocol:
(§1)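 MIC determined by broth microdilution in casein soy broth (pH 7.3) at an inoculum of 10^5 CFU/mL, incubated 24 h at 37 C. Levofloxacin was the comparator and controls were run alongside. Samples were tested in quadruplicate.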

Experiment [2] relates to Staphylococcus aureus. Description: Antibacterial activity against Staphylococcus aureus ATCC 6538p. Type of experiment: functional. A digest of the protocol: as §1
The next experiment relates to Pseudomonas aeruginosa. As to the kind of experiment: Antibacterial activity against Pseudomonas aeruginosa ATCC […] assessed as growth inhibition after 24 hrs by micro dilution method. Type of experiment: functional. A digest of the protocol: as §1
A further experiment concerns Bacillus spizizenii. Description: Antibacterial activity against Bacillus subtilis ATCC 6633 assessed as growth inhibition after 24 hrs by micro dilution method. The note with it: ATCC 6633, 24 h. Type of experiment: functional. The essentials: as §1
For experiment [3], the system named is Escherichia coli. As to the kind of experiment: Antibacterial activity against Escherichia coli ATCC 25922. Format: functional.
Experiment [4] has as its system Shigella sonnei. As to the kind of experiment: Antibacterial activity against Shigella sonnei ATCC 15305. Type of experiment: functional.
Experiment [5] concerns Shigella sonnei. As to the kind of experiment: Antibacterial activity against Shigella sonnei ATCC 15305 assessed as growth inhibition after 24 hrs by micro dilution method. Type of experiment: functional. Conditions: ATCC 15305, 24 h. The essentials: as §1
The test system of experiment [6] is Escherichia coli. Description: Antibacterial activity against Escherichia coli ATCC 25922 assessed as growth inhibition after 24 hrs by micro dilution method. Format: functional. The note with it: ATCC 25922, 24 h. A digest of the protocol:
as §1

The subject of experiment [7] is Salmonella typhimurium. Description: Antibacterial activity against Salmonella typhimurium ATCC 14028 assessed as growth inhibition after 24 hrs by micro dilution method. The note with it: Salmonella enterica, ATCC 14028, 24 h. Format: functional, Salmonella enterica subsp. enterica serovar Typhimurium. A digest of the protocol: as §1
Experiment [8] deals with Salmonella typhimurium. As to the kind of experiment: Antibacterial activity against Salmonella typhimurium ATCC 14028. Format: functional, Salmonella enterica subsp. enterica serovar Typhimurium. A digest of the protocol: as §1
Experiment [9] relates to Enterococcus sp. Description: Antibacterial activity against Enterococcus sp. ATCC 6589 assessed as growth inhibition by measuring turbidity of medium at MIC measured over 10 hrs by microplate reader analysis. Type of experiment: functional, organism-based. A digest of the protocol: (§2)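 Overnight casein soy broth cultures (37 C) were centrifuged, resuspended in fresh medium and adjusted to about 5 10^7 cells/mL (OD620 0.2). Cells were grown in microplate wells to mid-log phase, then twofold serial dilutions of the test agents in fresh medium were added. OD620 was read every 15 min at 23 C for 10 h, with 30 s shaking between reads. Runs were in quadruplicate.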

The subject of experiment [10] is Enterococcus sp. As to the kind of experiment: Antibacterial activity against Enterococcus sp. ATCC 6589. Type of experiment: functional.
In experiment [11] the test system is Morganella morganii. As to the kind of experiment: Antibacterial activity against Morganella morganii ATCC 8019 assessed as growth inhibition by measuring turbidity of medium at >= MIC measured over 10 hrs by microplate reader analysis. Type of experiment: functional, organism-based. The essentials: as §2
Experiment [12] deals with Morganella morganii. Description: Antibacterial activity against Morganella morganii ATCC 8019. Format: functional.
For experiment [13], the system named is Morganella morganii. Description: Antibacterial activity against Morganella morganii ATCC 8019 assessed as growth inhibition after 24 hrs by micro dilution method. Format: functional. The note with it: ATCC 8019, 24 h. The essentials:
as §1

The subject of experiment [14] is Enterococcus sp. As to the kind of experiment: Antibacterial activity against Enterococcus sp. ATCC 6589 assessed as growth inhibition after 24 hrs by micro dilution method. Format: functional. Conditions: ATCC 6589, 24 h. A digest of the protocol:
as §1

Another experiment deals with Klebsiella aerogenes. As to the kind of experiment: Antibacterial activity against Enterobacter aerogenes ATCC 13048 assessed as growth inhibition after 24 hrs by micro dilution method. Format: functional. Conditions: ATCC 13048, 24 h. A digest of the protocol: as §1

≈ marks a conversion by molar mass, not a printed value. Calls of active or inactive are those of the source. The rule behind the calls is not given here.

In general, MIC refers to the least concentration at which growth counts as inhibited. Turning to `O=C1N(Cc2ccc(Cl)cc2)c2ccc(Cl)cc2C(O)C1(Cc1ccc(Cl)cc1)Cc1ccc(Cl)cc1` (stereo unspecified), the MIC was 50 µg/mL (≈ 87.5 µM) with Staphylococcus aureus [1]; 50 µg/mL (≈ 87.5 µM) in the experiment on Pseudomonas aeruginosa; above 100 µg/mL with Bacillus spizizenii; 50 µg/mL (≈ 87.5 µM) in the experiment with Shigella sonnei [5]; 50 µg/mL (≈ 87.5 µM) in the experiment on Escherichia coli [6]. Moreover, the MLC in the experiment on Staphylococcus aureus [2] was 100 µg/mL (≈ 175 µM); in the experiment with Escherichia coli [3] it was above 100 µg/mL; in the experiment on Shigella sonnei [4], 100 µg/mL (≈ 175 µM).

In the case of `COc1ccc(CC2(Cc3ccc(OC)cc3)C(=O)Nc3ccccc3C2O)cc1` (stereo unspecified), the minimal inhibitory concentration (MIC) in the experiment with Staphylococcus aureus [1], in the experiment on Pseudomonas aeruginosa, in the experiment on Bacillus spizizenii, in the experiment with Shigella sonnei [5] and with Escherichia coli [6] was 100 µg/mL (≈ 248 µM) throughout. Besides, the results for the MLC in the experiment on Staphylococcus aureus [2], with Escherichia coli [3] and in the experiment with Shigella sonnei [4] were 200 µg/mL (≈ 496 µM), above 200 µg/mL and above 200 µg/mL, respectively.

`O=C1Nc2ccccc2C(O)C1(Cc1ccccc1)Cc1ccccc1` (stereo unspecified): the MIC with Staphylococcus aureus [1] amounted to 50 µg/mL (≈ 146 µM); in the experiment with Pseudomonas aeruginosa, 100 µg/mL (≈ 291 µM); with Bacillus spizizenii it was 100 µg/mL (≈ 291 µM); with Shigella sonnei [5], 50 µg/mL (≈ 146 µM); in the experiment on Escherichia coli [6], 100 µg/mL (≈ 291 µM). Moreover, the MLC in the experiment with Staphylococcus aureus [2], with Escherichia coli [3] and in the experiment with Shigella sonnei [4] was above 200 µg/mL each time.

For the molecule `O=C1Nc2ccc(Cl)cc2C(O)C1(Cc1ccc(Cl)cc1)Cc1ccc(Cl)cc1` (stereo unspecified), the MIC stood at 50 µg/mL (≈ 112 µM) in the experiment with Salmonella typhimurium [7]; 3.12 µg/mL (≈ 6.98 µM) in the experiment on Staphylococcus aureus [1]; 50 µg/mL (≈ 112 µM) in the experiment with Pseudomonas aeruginosa; 3.12 µg/mL (≈ 6.98 µM) in the experiment with Bacillus spizizenii; 6.25 µg/mL (≈ 14 µM) with Morganella morganii [13]; 6.25 µg/mL (≈ 14 µM) in the experiment on Enterococcus sp. [14]. Further, the MIC in the experiment with Shigella sonnei [5] is 3.12 µg/mL (≈ 6.98 µM); in the experiment on Klebsiella aerogenes, 50 µg/mL (≈ 112 µM); in the experiment with Escherichia coli [6], 3.12 µg/mL (≈ 6.98 µM). Besides, the MLC in the experiment with Salmonella typhimurium [8] was found to be 100 µg/mL (≈ 224 µM); with Enterococcus sp. [10] it was 50 µg/mL (≈ 112 µM); in the experiment with Staphylococcus aureus [2], 12.5 µg/mL (≈ 28 µM); with Morganella morganii [12], 6.25 µg/mL (≈ 14 µM); in the experiment with Escherichia coli [3], 50 µg/mL (≈ 112 µM); in the experiment on Shigella sonnei [4], 12.5 µg/mL (≈ 28 µM). The “growth inhibition (GI)” value in the experiment with Enterococcus sp. [9] and in the experiment on Morganella morganii [11] was “Active” in each case.

For `O=C1N(Cc2ccccc2)c2ccccc2C(O)C1(Cc1ccccc1)Cc1ccccc1` (stereo unspecified), the minimum inhibitory concentration (MIC) in the experiment with Staphylococcus aureus [1] is 100 µg/mL (≈ 231 µM); with Pseudomonas aeruginosa, above 200 µg/mL; in the experiment with Bacillus spizizenii, 100 µg/mL (≈ 231 µM); in the experiment on Shigella sonnei [5] it was 200 µg/mL (≈ 461 µM); in the experiment on Escherichia coli [6], 100 µg/mL (≈ 231 µM). Further, the MLC in the experiment with Staphylococcus aureus [2], in the experiment on Escherichia coli [3] and in the experiment with Shigella sonnei [4] was above 200 µg/mL in each case.

With `Cc1ccc2c(c1)C(O)C(Cc1ccccc1)(Cc1ccccc1)C(=O)N2` (stereo unspecified), the minimal inhibitory concentration (MIC) worked out at 50 µg/mL (≈ 140 µM) with Staphylococcus aureus [1]; 100 µg/mL (≈ 280 µM) in the experiment on Pseudomonas aeruginosa; 50 µg/mL (≈ 140 µM) with Bacillus spizizenii; 50 µg/mL (≈ 140 µM) in the experiment with Shigella sonnei [5]; 25 µg/mL (≈ 69.9 µM) in the experiment on Escherichia coli [6]. Moreover, the MLC with Staphylococcus aureus [2], in the experiment with Escherichia coli [3] and with Shigella sonnei [4] was above 200 µg/mL in each case.

For `CN1C(=O)C(Cc2ccccc2)(Cc2ccccc2)C(O)c2ccccc21` (stereo unspecified), the minimal inhibitory concentration (MIC) with Staphylococcus aureus [1] worked out at 100 µg/mL (≈ 280 µM); in the experiment with Pseudomonas aeruginosa, 100 µg/mL (≈ 280 µM); with Bacillus spizizenii, 50 µg/mL (≈ 140 µM); with Shigella sonnei [5], 100 µg/mL (≈ 280 µM); with Escherichia coli [6], 50 µg/mL (≈ 140 µM). Besides, the MLC in the experiment on Staphylococcus aureus [2], in the experiment on Escherichia coli [3] and in the experiment on Shigella sonnei [4] was above 200 µg/mL each time.

Turning to `O=C1Nc2ccccc2C(O)C1(Cc1ccc(Cl)cc1)Cc1ccc(Cl)cc1` (stereo unspecified), the minimal inhibitory concentration (MIC) with Staphylococcus aureus [1] was found to be 6.25 µg/mL (≈ 15.2 µM); in the experiment on Pseudomonas aeruginosa, 100 µg/mL (≈ 243 µM); in the experiment with Bacillus spizizenii, 1.56 µg/mL (≈ 3.78 µM); in the experiment with Shigella sonnei [5], 6.25 µg/mL (≈ 15.2 µM); with Escherichia coli [6], 1.52 µg/mL (≈ 3.69 µM). For the same molecule, the figures for the MLC in the experiment with Staphylococcus aureus [2], with Escherichia coli [3] and with Shigella sonnei [4] were 100 µg/mL (≈ 243 µM), 25 µg/mL (≈ 60.6 µM) and 100 µg/mL (≈ 243 µM), respectively.

Take `O=C1Nc2ccc(F)cc2C(O)C1(Cc1ccccc1)Cc1ccccc1` (stereo unspecified): the minimal inhibitory concentration (MIC) is 50 µg/mL (≈ 138 µM) in the experiment with Staphylococcus aureus [1]; 50 µg/mL (≈ 138 µM) in the experiment with Pseudomonas aeruginosa; 25 µg/mL (≈ 69.2 µM) in the experiment on Bacillus spizizenii; 25 µg/mL (≈ 69.2 µM) in the experiment with Shigella sonnei [5]; 25 µg/mL (≈ 69.2 µM) with Escherichia coli [6]. Also, the MLC with Staphylococcus aureus [2], with Escherichia coli [3] and in the experiment with Shigella sonnei [4] was above 200 µg/mL in each case.

Values taken from ChEMBL document CHEMBL3259650, “Synthesis of symmetrically substituted 3,3-dibenzyl-4-hydroxy-3,4-dihydro-1H-quinolin-2-ones, as novel quinoline derivatives with antibacterial activity” (Eur J Med Chem, 2014).
